An excerpt weighted towards active compounds, which were near 3.7% of everything screened.
KCNK9 block: human KCNK9 channel inhibition; 310,000 tested, 1.2% active; Q9NPC2; HEK293 KCNK9, FluxOR thallium flux fluorescence; stronger effect = lower value; B-score at 10 µM;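 active = ratio B-score over 3 SD below the library mean, with starting fluorescence within 5 SD of its mean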;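 note: negative B-score means less thallium flux so channel inhibition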
Target sequence (Q9NPC2 whole entry, looked up): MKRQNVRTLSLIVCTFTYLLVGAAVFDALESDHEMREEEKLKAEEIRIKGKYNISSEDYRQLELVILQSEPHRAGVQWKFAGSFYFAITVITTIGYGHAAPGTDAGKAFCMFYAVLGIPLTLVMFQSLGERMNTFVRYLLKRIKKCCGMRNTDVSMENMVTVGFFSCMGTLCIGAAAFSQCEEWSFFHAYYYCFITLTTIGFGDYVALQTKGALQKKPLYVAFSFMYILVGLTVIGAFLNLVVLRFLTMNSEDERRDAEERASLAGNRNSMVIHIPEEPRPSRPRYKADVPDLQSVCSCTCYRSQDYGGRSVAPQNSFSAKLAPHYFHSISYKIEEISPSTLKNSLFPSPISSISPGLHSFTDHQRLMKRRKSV
KCNQ1 block: inhibitors of human KCNQ1 potassium channel. CHO-K1 KCNQ1, FluxOR thallium flux fluorescence; stronger effect = higher value. B-score at 10 µM. 310,000 tested, 1.3% active;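 active = compounds whose thallium flux B-score, printed positive for inhibition, exceeds three library SD while starting fluorescence stays within three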;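 note: channel opened by potassium depolarization with thallium stimulus after 20 min compound exposure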
Kir21 inh: inhibitors of mouse Kir2.1 inward-rectifier potassium channel; HEK293-Kir2.1, FluxOR thallium flux fluorescence; stronger effect = lower value; B-score at 10 µM; 310,000 tested, 0.85% active;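 active = fluorescence ratio B-score at or below minus 3 SD of library scores, with starting-brightness B-score within 2 SD, cut at about -4.2 in these data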;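 note: channel flux triggered by added potassium and thallium sulfate stimulus; B-score of peak minus minimum fluorescence over baseline after thallium stimulus; more negative B-score means stronger Kir2.1 block with less thallium influx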
KCNK3 inh: human KCNK3 channel inhibition, primary screen. 340,000 tested, 0.84% active. CHO-KCNK3 thallium flux, FluxOR fluorescence; stronger effect = lower value. O14649. AID 602410. B-score at 10 µM;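 active = B-score under library mean minus 4 SD, starting fluorescence ratio at most library mean plus 5 SD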;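 note: more negative B-score means stronger inhibition of thallium flux through KCNK3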
Target sequence (O14649 whole entry, looked up): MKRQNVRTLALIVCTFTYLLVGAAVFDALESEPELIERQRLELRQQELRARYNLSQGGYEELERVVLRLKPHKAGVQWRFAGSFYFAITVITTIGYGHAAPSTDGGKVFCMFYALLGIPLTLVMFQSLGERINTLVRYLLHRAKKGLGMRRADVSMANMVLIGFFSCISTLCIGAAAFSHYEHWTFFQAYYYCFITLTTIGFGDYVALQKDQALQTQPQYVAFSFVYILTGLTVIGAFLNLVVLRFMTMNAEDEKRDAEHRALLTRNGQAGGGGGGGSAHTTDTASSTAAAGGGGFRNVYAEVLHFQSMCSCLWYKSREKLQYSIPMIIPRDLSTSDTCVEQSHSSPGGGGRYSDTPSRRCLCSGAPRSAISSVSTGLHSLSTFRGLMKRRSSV
hERG rescue: compounds protecting human hERG from proarrhythmic drug block; CHO-hERG, FluxOR thallium flux, dofetilide IC70 present; activation (rescue from dofetilide block), less the hit threshold, % at 10 µM; 310,000 tested, 0.51% active;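 active = activation above the mean of controls blocked by dofetilide plus 5 SD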;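 note: thallium influx through hERG after potassium depolarization seen as dye fluorescence rise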
KCNQ1 act: potentiates or activates the human KCNQ1 potassium channel. 310,000 tested, 0.35% active. AID 2648. CHO-K1 KCNQ1, thallium flux FluxOR fluorescence; stronger effect = higher value. B-score at 10 µM;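 active = fluorescence ratio B-score, a plate-corrected score, at least three library SD, with initial intensity B-score within 5 SD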
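System: Stable KCNQ1 CHO-K1 line | Incubation: 90 min dye loading and 20 min compound exposure, both at room temperature | Measure: Ratio B score | Medium: Assay buffer for compound exposure, DMSO matched across wells | Compound dosing: Single-concentration screen | Probe or stimulus: K+/Tl+ depolarizing stimulus | Measured by: Kinetic FluxOR fluorescence, 10 s baseline plus 110 s post-stimulus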
KCNK9 inh conf: human KCNK9 inhibitor confirmation. shares compounds with KCNK9 block. HEK293 KCNK9 cells, FluxOR thallium flux fluorescence. inhibition, % at 10 µM. 4,900 tested, 43% active;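 active = thallium signal inhibited by more than 5 SD of the compound-free buffer control wells, on both duplicate plates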
Kir2-1 spec: mouse Kir2.1 off-target activity of KCNK9 modulators. shares compounds with KCNK9 block. Kir2.1 cells, FluxOR thallium flux fluorescence. inhibition, % at 10 µM. 4,900 tested, 4% active. AID 492993;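 active = thallium signal drop more than 5 SD beyond the mean of the no-compound control wells, seen in both duplicate plates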;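 note: signal is fluorescence rise after thallium addition divided by baseline fluorescence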
HEK293 Tl ctr: second counter-screen for KCNK9 modulators: effect in non-induced cells. 4,900 tested, 40% active. shares compounds with KCNK9 block. inhibition, % at 10 µM. non-induced KCNK9-HEK293, FluxOR thallium flux;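 active = thallium signal drop beyond 5 SD of the untreated control mean, on both duplicate plates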
Large screens that a line does not name were inactive (follow-up assays come after a bar, where shown); ! = not confirmed by another sample.

CCC(C)(C)C1CCC2(CC1)NC(=O)N(CC(=O)NC(C)CCc1ccccc1)C2=O (stereo not given)	none (no result: KCNK9 block, KCNQ1 block, Kir21 inh, hERG rescue, KCNQ1 act)
O=c1[nH]c(C2CCCN(S(=O)(=O)c3ccccc3)C2)nc2c1nnn2Cc1ccc(OC(F)(F)F)cc1 (stereo not given)	none
Cc1ccc(Cl)cc1Nc1nc(-c2sc(NC(=O)c3ccco3)nc2C)cs1	KCNK9 block -12 | KCNK9 inh conf 34% | Kir2-1 spec inactive | HEK293 Tl ctr inactive
CCOc1ccc(C2=Nn3c(CC)nnc3SC2)cc1	none (no result: KCNK9 block, KCNQ1 block, Kir21 inh, hERG rescue, KCNQ1 act)
O=[N+]([O-])c1ccc(C(=S)N2CCC(Cc3ccccc3)CC2)cc1	KCNK9 block -12.7 | KCNK9 inh conf inactive | Kir2-1 spec inactive | HEK293 Tl ctr inactive
CCOc1ccccc1CNC(=O)CCCc1cn(C)c2ccccc12	none | KCNK9 inh conf inactive | Kir2-1 spec inactive | HEK293 Tl ctr inactive
O=c1[nH]c(CN2CCN(c3ccccn3)CC2)nc2c(Br)cc(Br)cc12	none
O=C(O)c1ccccc1CSc1ncccc1C(=O)O	none
O=[N+]([O-])c1cc(Cl)ccc1N1CCN(c2ccccc2O)CC1	KCNK9 block -8.5 | KCNK9 inh conf inactive | Kir2-1 spec inactive | HEK293 Tl ctr 25%
COc1ccc(-c2csc(NC(=O)c3ccco3)n2)cc1	KCNK9 block -8.7 | KCNK9 inh conf inactive | Kir2-1 spec inactive | HEK293 Tl ctr inactive
O=C(CN1CCOCC1)Nc1nc(-c2ccccc2Cl)cs1	none
COc1ccc(NS(=O)(=O)c2cn(C)cn2)c(OC)c1	none
Clc1ccc(-c2nnc(Sc3nc4ccccc4o3)c3ccccc23)cc1	none | KCNK9 inh conf inactive | Kir2-1 spec inactive | HEK293 Tl ctr inactive
c1ccc2sc(SCSc3nc4ccccc4s3)nc2c1	KCNK9 block -13 | KCNK9 inh conf 72% | Kir2-1 spec inactive | HEK293 Tl ctr 38%
Cc1ccccc1OCc1n(CC(=O)OC2CC(C)CCC2C(C)C)c2ccccc2[n+]1C (stereo not given)	KCNK9 block -16.7, KCNQ1 block 8!, Kir21 inh -15.4, KCNK3 inh -12.9 | KCNK9 inh conf 70.0% | Kir2-1 spec 78.0%! | HEK293 Tl ctr inactive
COc1ccc(CNCC(=O)Nc2cc(OC)cc(OC)c2)cc1	none
Cc1cc(S(N)(=O)=O)c(N)c(S(N)(=O)=O)c1	none
CCC(C)[C@H](NC(=O)C1CC(=O)N(c2ccc3c(c2)OCO3)C1)C(=O)NC1CCCCC1 (stereo not given in full)	none
COc1cc(OC)cc(C(=O)N[C@H](C(=O)N2CCc3ccccc32)C(C)C)c1	KCNK9 block -11 | KCNK9 inh conf 71% | Kir2-1 spec inactive | HEK293 Tl ctr 31%
CCn1cc(C(=O)NCCCOC)c(=O)c2cc(S(=O)(=O)N3CCCC3)ccc21	none
CCN1C(=O)N(C(C)=O)C2C1N(C(C)=O)C(=O)N2C(C)=O (stereo not given)	none
O=C(O)c1cccc(CN2C(=O)S/C(=C/c3cccc([N+](=O)[O-])c3)C2=O)c1	none | KCNK9 inh conf inactive | Kir2-1 spec inactive | HEK293 Tl ctr inactive
O=P(OCC1CCCO1)(OCC1CCCO1)OCC1CCCO1 (stereo not given)	none (no result: KCNK9 block, KCNQ1 block, Kir21 inh, hERG rescue, KCNQ1 act)
Cc1nn(C)c(NC(=O)c2ccc(Cl)cc2Cl)c1Br	none
COc1ccc(C)cc1N(C(=O)c1ccccc1)c1nc2ccccc2s1	KCNK9 block -10 | KCNK9 inh conf 42% | Kir2-1 spec inactive | HEK293 Tl ctr 32%
COc1ccc(-c2noc(CN(C)CCC3CCCCO3)n2)cc1 (stereo not given)	none | KCNK9 inh conf inactive | Kir2-1 spec inactive | HEK293 Tl ctr inactive
Cc1ccc(NC(=O)CSCC(=O)Nc2cc(S(=O)(=O)N3CCOCC3)ccc2OC(C)C)cc1	none (no result: KCNK9 block, KCNQ1 block, Kir21 inh, hERG rescue, KCNQ1 act)
COc1ccccc1NC(=O)C(=O)NCC(c1ccco1)N1CCc2ccccc2C1 (stereo not given)	none | KCNK9 inh conf inactive | Kir2-1 spec inactive | HEK293 Tl ctr inactive
Cc1ccc(S(=O)(=O)N2CCN(CC(=O)Nc3ccnn3C3CCCC3)CC2)cc1	none (no result: KCNK9 block, KCNQ1 block, Kir21 inh, hERG rescue, KCNQ1 act)
Oc1c(C=C2N=c3ccccc3=N2)sc(=S)n1-c1ccccc1	none
COc1cc2ccccc2cc1C(=O)N1CCc2ccccc21	none (no result: KCNK9 block, KCNQ1 block, Kir21 inh, hERG rescue, KCNQ1 act)
Cc1ccccc1C1CCCN(Cc2nc(C3CC3)no2)C1 (stereo not given)	none | KCNK9 inh conf inactive | Kir2-1 spec inactive | HEK293 Tl ctr inactive
COc1cc(C(=O)Oc2ccccc2OC(=O)c2cc(OC)c(OC)c(OC)c2)cc(OC)c1OC	none (no result: KCNK9 block, KCNQ1 block, Kir21 inh, hERG rescue, KCNQ1 act)
Cc1nn(-c2ccccc2)c(C)c1/C=N/NC(=O)c1cc(-c2cccs2)[nH]n1	none
COc1ccc(CCNc2nc(C)nc3c2nnn3Cc2ccccc2)cc1	none | KCNK9 inh conf inactive | Kir2-1 spec inactive | HEK293 Tl ctr inactive
CC(=O)OCCNc1cc(N2CCN(C)CC2)c2noc3c2c1C(=O)c1ccccc1-3	none (no result: KCNK9 block, KCNQ1 block, Kir21 inh, hERG rescue, KCNQ1 act)
CC(C)CC(c1nnnn1C(C)C)N1CCN(c2cccc(Cl)c2)CC1 (stereo not given)	KCNK9 block -9.86 | KCNK9 inh conf 43.5% | Kir2-1 spec inactive | HEK293 Tl ctr 39.5%
COc1ccc(C(=O)C(OC(=O)c2ccc(C)c(NC(C)=O)c2)c2ccccc2)cc1 (stereo not given)	none
O=C(C[C@H]1C(=O)N(CCc2ccccc2)C[C@@H]1Cc1ccccc1)Nc1ccccc1	none
COc1ccc(-n2c(C)cc(C(=O)Cn3nc(C(=O)O)c4ccccc4c3=O)c2C)cc1	none | KCNK9 inh conf inactive | Kir2-1 spec inactive | HEK293 Tl ctr inactive
COn1c(=O)c(-c2ccccc2)[n+]([O-])c2ccccc21	none
CCc1nnc(NC(=O)CSc2nc3cccnc3n2Cc2ccccc2)s1	none
CC(=O)N(C)c1ccc(OCC(O)COc2ccc(N(C)C(C)=O)cc2)cc1	none
COc1ccc2nc(NCCO)[nH]c2c1	none
CCOC(=O)c1c(C)[nH]c(C)c1C(=O)CSc1nc2ccccc2c(=O)n1-c1ccc(F)cc1	KCNK9 block -10 | KCNK9 inh conf inactive | Kir2-1 spec inactive | HEK293 Tl ctr inactive
C=CCn1c(SCC(=O)Nc2ccc(C(=O)O)cc2)nnc1-c1cccnc1	none
O=C(C[C@H]1C(=O)N(Cc2ccccc2)C[C@@H]1Cc1ccccc1)Nc1ccccc1	none | KCNK9 inh conf inactive | Kir2-1 spec inactive | HEK293 Tl ctr inactive

Screens (PubChem)
